For data set [1], the target named is DCN1-like protein 1/NEDD8-conjugating enzyme Ubc12 (Homo sapiens, UniProt Q96GG9). The data set can be described thus: Inhibition of biotinylated DCN1 (unknown origin) - AlexaFluor488 labelled UBE2M (unknown origin) protein-protein interaction after 1 hr by TR-FRET assay. Background: Time-resolved FRET reads energy transfer from a long-lived donor to a nearby acceptor.

The next data set relates to BJ. The data set can be described thus: Cytotoxicity against human BJ cells assessed as cell growth inhibition after 72 hrs by Celltiter-Glo assay. Type of data set: cell-based. The gist of the method:
(§1)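 Cells were seeded overnight at 37 °C, 5% CO2, at densities validated for logarithmic growth (BJ 1000 cells/well, HCC95 600 cells/well), then treated with ten 3-fold serial dilutions from DMSO stocks for 72 h. […] Fit on a semi-log plot; ≥3 technical and 2 biological replicates.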
(Cellular ATP, detected with luciferase, serves as a proxy for viable cell number.)

Data set [2] relates to HCC95. The data set can be described thus: Cytotoxicity against human HCC95 cells overexpressing DCN1 assessed as cell growth inhibition after 72 hrs by Celltiter-Glo assay. The class given is cell-based. To be noted: HCC95, 72 h. The method in brief:
as §1

For data set [3], the system named is HCC95. The data set can be described thus: Induction of ROS generation in human HCC95 cells at 30 uM after 5 hrs by H2DCFDA dye based fluorescence assay. The class given is functional, cell-based. The method in brief: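 HCC95 cells were seeded at 25,000 cells/well and incubated overnight. They were PBS-washed, loaded with DCFDA for 45 min at 37 °C in the dark, washed twice, then exposed to compound in buffer for 5 h at 37 °C in the dark. Fluorescence was read at Ex/Em 485/535 nm.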

A short description of data set [4]: Half life in mouse microsomes at 0.8 uM. Type of data set: ADME, Microsome. The method in brief:
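Oxidative metabolic stability in murine liver microsomes, drug at 0.8 µM. Half-life is reported as mean ± SD from at least one independent experiment run in triplicate.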

Data set [5] is described as follows: Kinetic aqueous solubility of compound at pH 7.4. The class given is physicochemical. To be noted: buffer, read-out: Kinetic_solubility. The gist of the method:
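Kinetic aqueous solubility was measured in pH 7.4 buffer. Values are reported as means ± standard deviation from at least one independent experiment run in triplicate.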

Data set [6] addresses T1, DCN1-like protein 3 (Homo sapiens) (UniProt Q8IWE4).
T1 sequence (whole entry): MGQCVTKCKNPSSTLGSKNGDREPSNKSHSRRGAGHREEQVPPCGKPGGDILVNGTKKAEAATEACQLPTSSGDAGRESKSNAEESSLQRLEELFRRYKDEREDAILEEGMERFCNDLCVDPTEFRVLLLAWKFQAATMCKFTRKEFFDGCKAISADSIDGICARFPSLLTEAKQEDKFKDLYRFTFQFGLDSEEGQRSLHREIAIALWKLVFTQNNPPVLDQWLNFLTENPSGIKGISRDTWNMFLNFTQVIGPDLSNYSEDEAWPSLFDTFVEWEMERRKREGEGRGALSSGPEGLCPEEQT
The data set can be described thus: Inhibition of DCN3 (unknown origin) assessed as decrease in DCN1-stimulated NEDD8 transfer from UBE2M to CUL2 at 120 uM after 10 sec by pulse-chase assay.

The target in data set [7] is T2, DCN1-like protein 4 (Homo sapiens) (UniProt Q92564).
T2 sequence (whole entry): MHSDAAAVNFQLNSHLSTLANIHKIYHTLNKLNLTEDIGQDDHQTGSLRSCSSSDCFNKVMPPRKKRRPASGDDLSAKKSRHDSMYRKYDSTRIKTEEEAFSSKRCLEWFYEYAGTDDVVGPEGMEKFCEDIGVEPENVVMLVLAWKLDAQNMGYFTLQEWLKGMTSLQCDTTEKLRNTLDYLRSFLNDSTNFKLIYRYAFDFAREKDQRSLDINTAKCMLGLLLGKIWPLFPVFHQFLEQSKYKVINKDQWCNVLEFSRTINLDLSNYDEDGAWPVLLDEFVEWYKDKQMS
The experiment in a line: Inhibition of DCN4 (unknown origin) assessed as decrease in DCN1-stimulated NEDD8 transfer from UBE2M to CUL2 at 60 uM after 10 sec by pulse-chase assay.

The target in data set [8] is DCN1-like protein 2 (Homo sapiens) (UniProt Q6PH85). The data set can be described thus: Inhibition of DCN2 (unknown origin) assessed as decrease in DCN1-stimulated NEDD8 transfer from UBE2M to CUL2 at 10 uM after 10 sec by pulse-chase assay.
DCN1-like protein 2 (Homo sapiens), sequence (Q6PH85 whole entry): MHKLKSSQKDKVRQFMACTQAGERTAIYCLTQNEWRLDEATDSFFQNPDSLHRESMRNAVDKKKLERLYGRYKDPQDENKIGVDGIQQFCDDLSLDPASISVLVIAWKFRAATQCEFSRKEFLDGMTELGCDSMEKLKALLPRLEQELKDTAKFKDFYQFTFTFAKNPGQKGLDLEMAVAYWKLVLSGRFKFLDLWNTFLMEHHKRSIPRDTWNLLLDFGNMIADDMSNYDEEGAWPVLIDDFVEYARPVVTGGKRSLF
In data set [9] the target is T3, DCN1-like protein 5 (Homo sapiens) (UniProt Q9BTE7).
T3 sequence (whole entry): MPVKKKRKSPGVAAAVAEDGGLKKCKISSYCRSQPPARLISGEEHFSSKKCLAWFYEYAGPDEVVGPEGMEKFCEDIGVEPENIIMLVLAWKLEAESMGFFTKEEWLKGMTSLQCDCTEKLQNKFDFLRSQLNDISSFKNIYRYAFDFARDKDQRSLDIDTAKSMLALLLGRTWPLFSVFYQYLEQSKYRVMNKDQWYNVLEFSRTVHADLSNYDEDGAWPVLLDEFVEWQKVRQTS
The data set can be described thus: Inhibition of DCN5 (unknown origin) assessed as decrease in DCN1-stimulated NEDD8 transfer from UBE2M to CUL2 at 60 uM after 10 sec by pulse-chase assay.

≈ marks a conversion by molar mass, not a printed value. Calls of active or inactive are those of the source. No cut-off for these calls is given here.

For orientation: IC50 means the midpoint of a concentration-inhibition curve. For orientation: EC50 means the midpoint of the concentration-response curve. As a reminder, the half-life is the time in which the quantity being followed falls by half. A low value points to fast loss.

DCN1-like protein 1/NEDD8-conjugating enzyme Ubc12, sequence (Q96GG9 whole entry): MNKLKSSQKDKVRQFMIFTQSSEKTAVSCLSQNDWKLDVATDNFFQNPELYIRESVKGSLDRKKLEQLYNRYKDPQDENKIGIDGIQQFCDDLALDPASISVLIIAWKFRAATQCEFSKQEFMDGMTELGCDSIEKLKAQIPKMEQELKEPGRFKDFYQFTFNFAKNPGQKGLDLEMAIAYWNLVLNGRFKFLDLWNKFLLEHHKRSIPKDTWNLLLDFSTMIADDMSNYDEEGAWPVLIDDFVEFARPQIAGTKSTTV
DCN1-like protein 1/NEDD8-conjugating enzyme Ubc12, sequence (P61081 whole entry, further chain): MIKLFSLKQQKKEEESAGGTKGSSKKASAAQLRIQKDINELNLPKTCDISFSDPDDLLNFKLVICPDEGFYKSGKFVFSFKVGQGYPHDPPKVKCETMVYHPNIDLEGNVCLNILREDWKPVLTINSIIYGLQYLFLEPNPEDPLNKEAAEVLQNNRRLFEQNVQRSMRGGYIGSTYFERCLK

For the molecule `Cc1cccc(C(=O)N[C@@H]2C(=O)Nc3c(c(C)nn3-c3ccccn3)[C@@H]2c2ccc(F)cc2)c1`, the IC50 in data set [1] was more than 15 µM.
The same measure, in the same setting: the figure for `CCN1C(=O)[C@@H](NC(=O)c2cccc(C)c2)[C@@H](c2ccc(F)cc2)c2c(C)nn(C3CCCC3)c21` is 0.8 µM.
On the same count and under the same terms, then `Cc1cccc(C(=O)N[C@@H]2C(=O)Nc3c(c(C)nn3-c3ccccc3)[C@@H]2c2cccc(F)c2)c1`, with 7.1 µM.
Same read-out and setting: then `Cc1ccc(C(=O)N[C@@H]2C(=O)Nc3c(c(C)nn3-c3ccccc3)[C@@H]2c2ccc(F)cc2)cc1`, with more than 15 µM.
In turn, `Cc1cccc(C(=O)N[C@@H]2C(=O)N(C(C)C)c3c(c(C)nn3-c3ccccc3)[C@@H]2c2ccc(F)cc2)c1` yielded an IC50 in data set [1] of 4.1 µM.
`Cc1nn(-c2ccccc2)c2c1[C@H](c1ccc(F)cc1)[C@H](NC(=O)c1cccc(I)c1)C(=O)N2` showed a concentration for half-maximal inhibition (IC50) in [1] of 7.1 µM.
Still for that read-out and setting: then `Cc1cccc(C(=O)N[C@@H]2C(=O)Nc3c(c(C)nn3Cc3ccccc3)[C@@H]2c2ccc(F)cc2)c1`, with more than 15 µM; and `Cc1cccc(C(=O)N[C@@H]2C(=O)Nc3c(c(C)nn3-c3ccccc3)[C@@H]2Cc2ccccc2)c1`, with 3 µM; and `Cc1cccc(C(=O)N[C@@H]2C(=O)Nc3n[nH]c(C)c3[C@@H]2c2ccc(F)cc2)c1`, with more than 15 µM.
For `CCCN1C(=O)[C@@H](NC(=O)c2cccc(C)c2)[C@@H](c2ccc(F)cc2)c2c1nn(CCC)c2C`, the EC50 in the data set with BJ and in the data set with HCC95 [2] was more than 25 µM each time.
`Cc1cccc(C(=O)N[C@@H]2C(=O)Nc3c(c(C)nn3-c3ccccc3)[C@@H]2C2CCCCC2)c1` gave a half-inhibitory concentration (IC50) in data set [1] of 1.3 µM.
On the same count and under the same terms, the figure for `Cc1cncc(C(=O)N[C@@H]2C(=O)Nc3c(c(C)nn3-c3ccccc3)[C@@H]2c2ccc(F)cc2)c1` is more than 15 µM.
Still for that read-out and setting: then `Cc1cccc(C(=O)N[C@@H]2C(=O)Nc3c(c(C)nn3-c3ccccc3)[C@@H]2c2ccccc2)c1`, with 4 µM; and `Cc1cccc(C(=O)N[C@@H]2C(=O)N(C)c3c(c(C)nn3C(C)(C)C)[C@@H]2c2ccc(F)cc2)c1`, with 2.3 µM; and `CCC[C@H]1c2c(C)nn(-c3ccccc3)c2NC(=O)[C@H]1NC(=O)c1cccc(C)c1`, with 3.1 µM.
Same read-out and setting: the figure for `Cc1nn(-c2ccccc2)c2c1[C@H](c1ccc(F)cc1)[C@H](NC(=O)c1ccccc1)C(=O)N2` is 13 µM.
In data set [1], `CC(=O)N1C(=O)[C@@H](NC(=O)c2cccc(C)c2)[C@@H](c2ccc(F)cc2)c2c(C)nn(-c3ccccc3)c21` had an IC50 of 5.6 µM.
Still for that read-out and setting: the figure for `Cc1nn(-c2ccccc2)c2c1[C@H](c1ccc(F)cc1)[C@H](NC(=O)c1cccc(C(C)(C)C)c1)C(=O)N2` is more than 15 µM.
Same read-out and setting: then `Cc1cccc(C(=O)N[C@@H]2C(=O)Nc3c(c(C)nn3-c3ccccc3)[C@@H]2c2ccc(F)nc2)c1`, with 3.5 µM.
Consider `CCOC1=Nc2c(c(C)nn2-c2ccccc2)[C@H](c2ccc(F)cc2)[C@@H]1NC(=O)c1cccc(C)c1`, for which the EC50 in the data set on BJ and in the data set with HCC95 [2] was more than 25 µM throughout.
Consider `Cc1ccccc1C(=O)N[C@@H]1C(=O)Nc2c(c(C)nn2-c2ccccc2)[C@@H]1c1ccc(F)cc1`, for which the 50% inhibitory concentration (IC50) in data set [1] is more than 15 µM.
On the same count and under the same terms, the figure for `Cc1cccc(C(=O)N[C@@H]2C(=O)Nc3c(c(C)nn3C3CC3)[C@@H]2c2ccc(F)cc2)c1` is 2 µM; for `Cc1cccc(C(=O)N[C@@H]2C(=O)Nc3c(c(C)nn3-c3ccccc3)[C@@H]2c2cccnc2)c1` it is more than 15 µM; for `CC(=O)CN1C(=O)[C@@H](NC(=O)c2cccc(C)c2)[C@@H](c2ccc(F)cc2)c2c(C)nn(-c3ccccc3)c21` it is 7.1 µM.
On the same count and under the same terms, then `Cc1nn(-c2ccccc2)c2c1[C@H](c1ccc(F)cc1)[C@H](NC(=O)c1ccc(Cl)c(Cl)c1)C(=O)N2`, with more than 15 µM; and `CCCn1nc(C)c2c1NC(=O)[C@@H](NC(=O)c1cccc(C)c1)[C@H]2c1ccc(F)cc1`, with 1.2 µM.
`Cc1cccc(C(=O)N[C@@H]2C(=O)Nc3c(c(C)nn3C(C)(C)C)[C@@H]2c2ccc(F)cc2)c1`: the IC50 in data set [1] turned out to be 0.5 µM.
As for `CCCCN1CCC(N(Cc2ccccc2)C(=O)Nc2ccc(Cl)c(Cl)c2)CC1`, in the data set on HCC95 [3], the result was inactive.
Regarding `CCCn1nc(C)c2c1N(CC)C(=O)[C@@H](NC(=O)c1cccc(C)c1)[C@H]2c1ccc(F)cc1` (racemic), the IC50 in data set [1] is 0.2 µM. Also, the half-maximal effective concentration (EC50) in the data set on BJ and in the data set on HCC95 [2] was more than 25 µM throughout. In data set [4], this molecule showed a half-life at 0.8 µM of less than 6 min. Moreover, the solubility kinetic in data set [5] came out at 10.9 µM (≈ 4.89 µg/mL).
For the molecule `Cc1cccc(C(=O)N[C@H]2C(=O)Nc3c(c(C)nn3-c3ccccc3)[C@@H]2c2ccc(F)cc2)c1` (racemic), the EC50 with BJ and with HCC95 [2] was more than 25 µM throughout. Further, the outcome in the data set on HCC95 [3] was inactive.
`Cc1cccc(C(=O)N[C@@H]2C(=O)Nc3c(c(C)nn3C3CCCC3)[C@@H]2c2ccc(F)cc2)c1` (racemic): the 50% inhibitory concentration (IC50) in data set [1] was 0.3 µM. Besides, the EC50 with BJ and in the data set on HCC95 [2] was more than 25 µM throughout. Further, in [4], the half-life at 0.8 µM is 30 min. Also, in data set [5], the solubility kinetic came out at 17.1 µM (≈ 7.64 µg/mL).
On to `Cc1cccc(C(=O)N[C@@H]2C(=O)Nc3c(c(C)nn3-c3ccccc3)[C@@H]2c2ccc(F)cc2)c1` (racemic), for which, in [1], the IC50 was 1.4 µM. For the same molecule, the EC50 in the data set on BJ and in the data set on HCC95 [2] was more than 25 µM in each case. Moreover, the half-life at 0.8 µM in [4] is 66 min. The solubility kinetic in data set [5] worked out at 5.5 µM (≈ 2.5 µg/mL).
With `CCn1nc(C)c2c1NC(=O)[C@@H](NC(=O)c1cccc(C)c1)[C@H]2c1ccc(F)cc1` (racemic), the EC50 with BJ and in the data set on HCC95 [2] was more than 25 µM each time. Also, the half-life at 0.8 µM in data set [4] was 36 min. Moreover, in [5], the solubility kinetic was determined as 92.8 µM (≈ 37.7 µg/mL).
`CCN1C(=O)[C@@H](NC(=O)c2cccc(C)c2)[C@@H](c2ccc(F)cc2)c2c(C)nn(C3CC3)c21` (racemic) showed an IC50 in data set [1] of 0.2 µM. The EC50 in the data set on BJ and in the data set with HCC95 [2] was more than 25 µM each time. This molecule also returned a half-life at 0.8 µM in [4] of less than 6 min. The solubility kinetic in data set [5] was found to be 46.1 µM (≈ 20.6 µg/mL).
Consider `CCN1C(=O)[C@@H](NC(=O)c2cccc(C)c2)[C@@H](c2ccc(F)cc2)c2c(C)nn(-c3ccccc3)c21` (relative stereo), for which the inhibition entry in data set [6], in data set [7] and in data set [9] was “inactive” throughout. Moreover, the EC50 in the data set with BJ and in the data set on HCC95 [2] was more than 25 µM each time. Further, in the data set with HCC95 [3], the outcome was inactive. Moreover, in data set [8], the inhibition result is “Active”.
On to `Cc1ccc([C@H]2c3c(C)nn(-c4ccccc4)c3NC(=O)[C@H]2NC(=O)c2cccc(C)c2)cc1` (relative stereo), for which the IC50 in data set [1] is 5.1 µM. The 50% effective concentration (EC50) in the data set with BJ and in the data set with HCC95 [2] was more than 25 µM throughout. Besides, the half-life at 0.8 µM in [4] is 18 min. For the same molecule, the solubility kinetic in data set [5] was 1.1 µM (≈ 0.496 µg/mL).
In the case of `CCC(C)n1nc(C)c2c1NC(=O)[C@@H](NC(=O)c1cccc(C)c1)[C@H]2c1ccc(F)cc1` (stereo in doubt; 22a), the IC50 in data set [1] was found to be 0.7 µM.
Still for that read-out and setting: the figure for `CCC(C)n1nc(C)c2c1NC(=O)[C@@H](NC(=O)c1cccc(C)c1)[C@H]2c1ccc(F)cc1` (stereo in doubt; 22b) is 0.6 µM.

Values taken from ChEMBL document CHEMBL4376818, “Discovery of Novel Pyrazolo-pyridone DCN1 Inhibitors Controlling Cullin Neddylation” (J Med Chem, 2019).
